Screening results deposited in PubChem BioAssay by several laboratories.
In the library only some 2.6% were active in any assay of this set; here they are far more common.
rCAG RNA binder = r(CAG) repeat RNA binding; 370,000 tested, 1.3% active; TO-PRO-1 dye displacement fluorescence; AID 651821; inhibition, % at 3 µM;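 active = inhibition above the plate cutoff, the mean of all test compounds on that plate plus 3 SD, cut at about 35% in these data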;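 also: higher means more dye released from RNA so lower well fluorescence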
Rev-erbA mod = modulators of human Rev-erb alpha DNA binding; 370,000 tested, 0.79% active; activity, % at 10 µM; P20393; Rev-erbα–FITC-DNA binding, fluorescence polarization, 90 min;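 active = activity above about 14%, limit read from the data; passing the limit was not always enough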
NR2E3 ag-1 = NR2E3 (human) agonism; GST-NR2E3/biotin-RetCOR TR-FRET, 1536-well; inhibition of corepressor binding, % at 4.78 µM; 320,000 tested, 0.12% active; AID 2300;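 active = percent inhibition above the cutoff of mean plus 3 SD of all tested compounds, set per screening campaign, cut at about 20% in these data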
Target sequence (Q9Y5X4 whole entry, looked up): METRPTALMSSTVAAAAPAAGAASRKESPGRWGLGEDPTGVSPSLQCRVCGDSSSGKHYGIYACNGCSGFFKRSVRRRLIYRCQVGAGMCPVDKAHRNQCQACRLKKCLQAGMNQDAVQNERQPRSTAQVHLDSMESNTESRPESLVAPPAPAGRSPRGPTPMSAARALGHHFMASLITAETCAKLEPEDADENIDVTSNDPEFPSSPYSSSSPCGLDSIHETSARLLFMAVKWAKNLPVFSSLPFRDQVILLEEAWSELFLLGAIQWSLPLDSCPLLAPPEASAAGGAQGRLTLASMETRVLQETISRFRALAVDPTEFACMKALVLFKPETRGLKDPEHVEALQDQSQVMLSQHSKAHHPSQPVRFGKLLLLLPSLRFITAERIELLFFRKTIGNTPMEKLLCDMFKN
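Test system: GST-NR2E3 and biotin-RetCOR proteins | Quantity: 1.35 nM GST-tagged NR2E3 final | Medium: Tris pH 7.5 | Also added: 7 nM biotin-RetCOR | Dosing: Compound at 4.8 µM, single dose | Timing: 5 h at 4 °C | Detection: Time-resolved FRET | Read-out basis: Percent inhibition | Benchmarks: Biotin wells as high control, 0.6% DMSO wells as low control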
PG9 binder = small molecules binding HIV-1 gp120 antibody PG9; TR-FRET gp120-PG9 antibody binding; inhibition, % at 6.7 µM; 360,000 tested, 0.43% active; AID 624416; in the data active = inhibition above about 8.5%
NR2E3 ag-2 = human photoreceptor-specific nuclear receptor agonism; Q9Y5X4; CHO-S Gal4-NCOR/VP16-NR2E3 two-hybrid, luciferase; inhibition of corepressor binding, % at 3.98 µM; 360,000 tested, 0.35% active;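 active = inhibition above the mean of all tested compounds plus 3 SD, cut at about 70% in these data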;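 also: higher means lower luciferase signal from less NR2E3 corepressor binding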
NR1D1 mod conf = Rev-erb alpha (human) modulation, hit confirmation | shares compounds with Rev-erbA mod | Rev-erb alpha FITC-DNA binding, fluorescence polarization, 90 min | activation, % at 25 µM | 3,000 tested, 61% active | AID 1259319;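 active = activation at or above a set limit, or at least 3 SD above the negative control mean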
RORg DNA counter = RORgamma DNA-binding activity, dose-response counter-screen; shares compounds with Rev-erbA mod; purified RORgamma protein-FITC-DNA binding, fluorescence polarization; IC50, µM; 910 tested, 8% active;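 active = Compounds whose fitted half-maximal concentration for disrupting protein-DNA binding is below 10 micromolar; the record names Rev-erb in its text, so the target is in doubt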
A number is an active result; ! = not active in a repeat.

`Cc1c(Cl)cccc1NC(=O)Cn1cc(C(F)(F)F)cc(Cl)c1=O` gave rCAG RNA binder inactive, Rev-erbA mod 44, NR2E3 ag-1 inactive, PG9 binder inactive, NR2E3 ag-2 inactive, NR1D1 mod conf 43 and RORg DNA counter inactive.
Screening CC(C)(C)C(=O)Nc1ccc(N2CCN(c3ccc(C(F)(F)F)cn3)CC2)nc1 returned rCAG RNA binder inactive, Rev-erbA mod inactive, NR2E3 ag-1 inactive, PG9 binder inactive and NR2E3 ag-2 inactive.
Cc1ccc(C(=O)N2CCC3CC2c2cc(-c4ccc5c(c4)OCO5)ccc23)cc1 (stereo not given) was read as rCAG RNA binder inactive, Rev-erbA mod inactive, PG9 binder inactive and NR2E3 ag-2 inactive.
For CCCSc1nc(SCC(=O)NCc2ccccc2)c2c3c(sc2n1)COC(C)(CC)C3 (stereo not given) the results were rCAG RNA binder inactive, Rev-erbA mod 77, NR2E3 ag-1 inactive, PG9 binder inactive, NR2E3 ag-2 inactive, NR1D1 mod conf 78 and RORg DNA counter inactive.
C=CCNC(=S)N1C[C@H]2CON(C)[C@H]2C[C@H]1c1ccccc1Br was read as rCAG RNA binder inactive, Rev-erbA mod inactive and PG9 binder inactive.
Screening COc1ccc(S(=O)(=O)N2CCOCC2)cc1NC(=O)c1cccc2c(=O)c(C)c(-c3ccccc3)oc12 returned rCAG RNA binder inactive, Rev-erbA mod 69, NR2E3 ag-1 inactive, PG9 binder inactive, NR2E3 ag-2 inactive and NR1D1 mod conf 37.
`O=c1[nH]c2ccccc2nc1/C=C(\O)c1cccs1` gave rCAG RNA binder inactive, Rev-erbA mod 43, NR2E3 ag-1 inactive, PG9 binder inactive, NR2E3 ag-2 inactive and NR1D1 mod conf 22.
Screening C#CCN1C=CC(=O)[C@@H](OC(=O)NCCC)[C@H]1c1ccccc1Br returned rCAG RNA binder inactive, Rev-erbA mod inactive, PG9 binder inactive and NR2E3 ag-2 inactive.
`CCCc1nc2c(C)cc(Br)cn2c1Cc1ccccc1C(F)(F)F` gave rCAG RNA binder inactive, Rev-erbA mod inactive, PG9 binder inactive and NR2E3 ag-2 inactive.
Screening NS(=O)(=O)c1ccc(CCNC(=O)CCc2nc3sc4c(c3c(=O)[nH]2)CCCC4)cc1 returned rCAG RNA binder inactive, Rev-erbA mod inactive, NR2E3 ag-1 inactive, PG9 binder inactive and NR2E3 ag-2 inactive.
Screening Cc1cc(=O)oc2cc(OCC(=O)Nc3ccc(F)cc3F)ccc12 returned rCAG RNA binder inactive, Rev-erbA mod 21, PG9 binder inactive, NR2E3 ag-2 inactive and NR1D1 mod conf inactive.
Screening CCOc1ccccc1NC(=O)c1nnn(CC(=O)Nc2cc(C)cc(C)c2)c1N returned rCAG RNA binder inactive, Rev-erbA mod 21, NR2E3 ag-1 inactive, PG9 binder inactive, NR2E3 ag-2 inactive, NR1D1 mod conf 32 and RORg DNA counter inactive.
Screening CN1CCS/C1=C/C=C1\SC(=S)N(CC(=O)O)C1=O returned rCAG RNA binder inactive, Rev-erbA mod 302, NR2E3 ag-1 inactive, PG9 binder inactive, NR2E3 ag-2 inactive, NR1D1 mod conf 246 and RORg DNA counter inactive.
Screening CC/C(=C(/CC)c1ccc(O)cc1)c1ccc(O)cc1 returned rCAG RNA binder inactive, Rev-erbA mod 31!, NR2E3 ag-1 inactive, PG9 binder inactive, NR2E3 ag-2 inactive and NR1D1 mod conf 34.
For CS(=O)(=O)c1ccc2nc(NC(=O)Nc3ccc(Cl)c(Cl)c3)sc2c1 the results were rCAG RNA binder inactive, Rev-erbA mod inactive, NR2E3 ag-1 inactive, PG9 binder inactive and NR2E3 ag-2 inactive.
`CCOC(=O)c1c(NC(=O)c2cccc([N+](=O)[O-])c2C(=O)O)sc2c1CCCC2` gave rCAG RNA binder inactive, Rev-erbA mod inactive, NR2E3 ag-1 inactive, PG9 binder inactive and NR2E3 ag-2 inactive.
NS(=O)(=O)c1cc2c(cc1Cl)CN(C1CCCCC1)C2=O was read as Rev-erbA mod inactive.
`O=C(CSc1nnnn1-c1ccccc1)Nc1ccc(Cl)cc1` gave rCAG RNA binder inactive, Rev-erbA mod inactive, NR2E3 ag-1 inactive, PG9 binder inactive and NR2E3 ag-2 inactive.
For CCc1nnc(NC(=O)CSc2nc3cc(OC)ccc3cc2C)s1 the results were rCAG RNA binder inactive, Rev-erbA mod 165, NR2E3 ag-1 inactive, PG9 binder inactive, NR2E3 ag-2 inactive and NR1D1 mod conf inactive.
For Cc1ccc2cc(N)ccc2n1 the results were rCAG RNA binder inactive, Rev-erbA mod inactive, PG9 binder inactive and NR2E3 ag-2 inactive.
`COc1ccc2c(c1)c1nc3ccccc3nc1n2Cc1ccc(OC(C)C)c(OC)c1` gave rCAG RNA binder inactive, Rev-erbA mod inactive, NR2E3 ag-1 inactive, PG9 binder inactive and NR2E3 ag-2 inactive.
For COc1ccc(-c2oc(=O)c3cc(OC)c(OC)cc3c2C#CC2(O)CCCCC2)cc1 the results were rCAG RNA binder inactive, Rev-erbA mod 27, PG9 binder inactive, NR2E3 ag-2 inactive and NR1D1 mod conf inactive.
`Cc1cccc2cc(COC(=O)c3cccnc3)c(=O)[nH]c12` gave rCAG RNA binder inactive, Rev-erbA mod inactive, NR2E3 ag-1 inactive, PG9 binder inactive and NR2E3 ag-2 inactive.
For N#CCCN1CCCc2cc(N=Nc3ccc(C(F)(F)F)cc3)ccc21 the results were rCAG RNA binder inactive, Rev-erbA mod 17.5, NR2E3 ag-1 inactive, PG9 binder inactive, NR2E3 ag-2 inactive and NR1D1 mod conf 21.9.
`Fc1ccc(-c2nc3ccccc3c3nc4ccccc4n23)cc1` gave rCAG RNA binder inactive, Rev-erbA mod 26, NR2E3 ag-1 inactive, PG9 binder inactive, NR2E3 ag-2 inactive and NR1D1 mod conf 19.
`COc1ccccc1Cc1c(C2CCCCC2)nc2c(C)cc(Br)cn12` gave rCAG RNA binder inactive, Rev-erbA mod inactive and PG9 binder inactive.
For Cc1oc2c(C)c(O)ccc2c(=O)c1-c1ccc2ccccc2n1 the results were rCAG RNA binder inactive, Rev-erbA mod 22.6, NR2E3 ag-1 inactive, PG9 binder inactive, NR2E3 ag-2 inactive and NR1D1 mod conf 19.9.
`Cc1nc2ccc(C(=O)OCc3nnc(-c4ccc(Br)cc4)o3)cc2nc1C` gave rCAG RNA binder inactive, Rev-erbA mod 23, NR2E3 ag-1 inactive, PG9 binder inactive, NR2E3 ag-2 inactive and NR1D1 mod conf 19.
For O=C(O)c1ccc(/C=C2/SC(=S)N(Cc3ccccc3)C2=O)cc1 the results were rCAG RNA binder inactive, Rev-erbA mod inactive, PG9 binder inactive and NR2E3 ag-2 inactive.
For COC(=O)CSc1nc(C)cc(C)c1C#N the results were rCAG RNA binder inactive, Rev-erbA mod inactive, NR2E3 ag-1 inactive, PG9 binder inactive and NR2E3 ag-2 inactive.
`CCc1nc2c(OCC3COc4ccccc4O3)cccn2c1N(C)C(=O)c1cccc(OC)c1` (stereo not given) gave rCAG RNA binder inactive, Rev-erbA mod inactive, PG9 binder inactive and NR2E3 ag-2 inactive.
Screening COc1ccc(C)cc1NC(=O)COC(=O)c1ccc2c(c1)OCCO2 returned rCAG RNA binder inactive, Rev-erbA mod inactive, NR2E3 ag-1 inactive, PG9 binder inactive and NR2E3 ag-2 inactive.
